Source: article PMC6976987 (Molecular Genetics and Metabolism Reports, 2020)
Where two headings read alike, the source gives them in different places.

Key:
[1] = assay type: in vivo, human; settings: human, plasma, oral, eliglustat 84 mg BID + ketoconazole 400 mg QD; for Cmax: mean (SD)
In short: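 Open-label, fixed-sequence study in healthy CYP2D6 non-poor metabolizers. Oral test compound 84 mg, fasted: single dose Day 1, BID Days 2–8, then BID with a strong CYP3A/P-gp inhibitor 400 mg QD Days 9–15. Plasma sampled to 36 h Day 1, 12 h Day 8, 72 h Day 15, plus pre-dose samples. LC-MS/MS, LLOQ 0.2 ng/mL. Non-compartmental PK; ratios from log-transformed mixed-effects model with 90% CI.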

[2] = Rifampin drug interaction study: eliglustat pharmacokinetics in healthy adults; assay type: in vivo, human; settings: for increase in eliglustat AUC: single infusion of rifampin 600 mg with single oral dose of eliglustat 127 mg; for Ratio (%) of geometric least squares mean, AUC0-t / AUC: 0 to 12 h; for Tmax: median (minimum, maximum); for AUC: AUC0-τ
[3] = tested on: glucosylceramide synthase; settings: read-out: in vitro IC50; inhibitor of glucosylceramide synthase; cited from earlier work
[4] = Paroxetine drug interaction study: eliglustat pharmacokinetics in healthy adults; assay type: in vivo, human; settings: for AUC: AUC0-τ; for AUC / AUC(0-inf) / Cmax: mean (SD); for AUC(0-inf): AUC0-∞
In short: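 Open-label, fixed-sequence study in healthy CYP2D6 non-poor metabolizers. Oral test compound 84 mg, fasted: single dose Day 1, BID Days 2–8, then BID with a strong CYP2D6 inhibitor 30 mg QD Days 9–18. Plasma sampled to 36 h Day 1, 12 h Day 8, 72 h Day 18, plus pre-dose samples. LC-MS/MS, LLOQ 0.5 ng/mL. Non-compartmental PK, tmax as median (min, max); ratios from log-transformed mixed-effects model.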

[5] = CYP2D6 PMs, eliglustat 84 mg BID with oral rifampin 600 mg QD
[6] = CYP2D6 PMs, multiple dose Day 6, test 600 mg rifampin oral QD + 84 mg eliglustat oral BID (N = 6) vs reference 84 mg eliglustat oral BID alone (N = 6)
[7] = CYP2D6 non-PMs, eliglustat 127 mg BID with oral rifampin 600 mg QD
[8] = CYP2D6 non-PMs, multiple dose Day 6, test 600 mg rifampin oral QD + 127 mg eliglustat oral BID (N = 18) vs reference 127 mg eliglustat oral BID alone (N = 19)
[9] = human, plasma, oral, 84 mg, CYP2D6 PMs, eliglustat 84 mg BID, monotherapy period Days 2 to 6, mean (SD)
[10] = human, plasma, oral, 127 mg, CYP2D6 non-PMs (N = 19), eliglustat 127 mg BID, monotherapy period Days 2 to 6, mean (SD)
[11] = human, plasma, oral, 127 mg, IMs/EMs only (N = 14), eliglustat 127 mg BID, monotherapy period Days 2 to 6, mean (SD)
[12] = human, plasma, po, CYP2D6 PMs, eliglustat 84 mg BID + rifampin 600 mg oral QD, concomitant period Days 2 to 6, mean (SD)
[13] = human, plasma, po, CYP2D6 non-PMs (N = 18), eliglustat 127 mg BID + rifampin 600 mg oral QD, concomitant period Days 2 to 6, mean (SD)
[14] = human, plasma, po, IMs/EMs only (N = 13), eliglustat 127 mg BID + rifampin 600 mg oral QD, concomitant period Days 2 to 6, mean (SD)
[15] = CYP2D6 EMs only, eliglustat 84 mg BID with paroxetine 30 mg QD
[16] = CYP2D6 non-PMs, eliglustat 84 mg BID with paroxetine 30 mg QD

Cmax ([1]; Days 9 to 15, CYP2D6 EMs only (N = 31)): 71 ng/mL | Cmax ([1]; Days 9 to 15, all (N = 33)): 67.2 ng/mL | Tmax ([1]; tmax, Days 9 to 15, all (N = 33), median (minimum, maximum)): 2.3 h | increase in eliglustat AUC ([2]; CYP2D6 EMs): 24% | reduction of eliglustat AUC0-τ compared with eliglustat alone [2, 5]: > 95% | reduction of eliglustat Cmax compared with eliglustat alone [2, 5]: > 95% | Ratio (%) of geometric least squares mean, Cmax [2, 6]: 0.05% | Ratio (%) of geometric least squares mean, AUC0-t [2, 6]: 0.04% | effect on mean eliglustat exposure ([2]; CYP2D6 PMs, single 30-min infusion of rifampin 600 mg with single oral dose of eliglustat 84 mg): no effect | Ratio (%) of geometric least squares mean, AUC0-∞ ([2]; CYP2D6 PMs, single dose Day 1, test 600 mg rifampin IV + 84 mg eliglustat oral (N = 6) vs reference 84 mg eliglustat oral (N = 5)): 0.95% | Ratio (%) of geometric least squares mean, Cmax ([2]; CYP2D6 PMs, single dose Day 1, test 600 mg rifampin IV + 84 mg eliglustat oral (N = 6) vs reference 84 mg eliglustat oral (N = 6)): 0.97% | reduction of eliglustat AUC0-τ (exposure) compared with eliglustat alone [2, 7]: > 85% | reduction of eliglustat Cmax compared with eliglustat alone [2, 7]: > 85% | Ratio (%) of geometric least squares mean, Cmax [2, 8]: 0.16% | Ratio (%) of geometric least squares mean, AUC0-t [2, 8]: 0.15% | Ratio (%) of geometric least squares mean, AUC0-∞ ([2]; CYP2D6 non-PMs, single dose Day 1, test 600 mg rifampin IV + 127 mg eliglustat oral (N = 17) vs reference 127 mg eliglustat oral alone (N = 19)): 1.19% | Ratio (%) of geometric least squares mean, Cmax ([2]; CYP2D6 non-PMs, single dose Day 1, test 600 mg rifampin IV + 127 mg eliglustat oral (N = 19) vs reference 127 mg eliglustat oral alone (N = 19)): 1.19% | increase in eliglustat AUC ([2]; URMs): 11% | Cmax ([2]; human, plasma, iv, CYP2D6 non-PMs (N = 19), eliglustat 127 mg single dose + rifampin 600 mg IV single dose, concomitant period Day 1, mean (SD)): 17.9 ng/mL | half-life ([2]; human, plasma, iv, t1/2z, CYP2D6 PMs, eliglustat 84 mg single dose + rifampin 600 mg IV single dose, concomitant period Day 1, mean (SD)): 6.9 h | Tmax ([2]; human, plasma, iv, CYP2D6 PMs, eliglustat 84 mg single dose + rifampin 600 mg IV single dose, concomitant period Day 1): 4 h | Tmax ([2]; human, plasma, iv, CYP2D6 non-PMs (N = 19), eliglustat 127 mg single dose + rifampin 600 mg IV single dose, concomitant period Day 1): 3 h | AUC [2, 9]: 922 ng·h/mL | Cmax [2, 9]: 113 ng/mL | Tmax ([2]; human, plasma, oral, 84 mg, CYP2D6 PMs, eliglustat 84 mg BID, monotherapy period Days 2 to 6): 3 h | AUC [2, 10]: 295 ng·h/mL | AUC [2, 11]: 378 ng·h/mL | Cmax [2, 10]: 42.8 ng/mL | Cmax [2, 11]: 54.7 ng/mL | Tmax ([2]; human, plasma, oral, 127 mg, CYP2D6 non-PMs (N = 19), eliglustat 127 mg BID, monotherapy period Days 2 to 6): 2 h | AUC [2, 12]: 38 ng·h/mL | AUC [2, 13]: 29.3 ng·h/mL | AUC [2, 14]: 31 ng·h/mL | Cmax [2, 12]: 5.7 ng/mL | Cmax [2, 13]: 4.67 ng/mL | Cmax [2, 14]: 4.89 ng/mL | Tmax ([2]; human, plasma, po, CYP2D6 PMs, eliglustat 84 mg BID + rifampin 600 mg oral QD, concomitant period Days 2 to 6): 2.5 h | Tmax ([2]; human, plasma, po, CYP2D6 non-PMs (N = 18), eliglustat 127 mg BID + rifampin 600 mg oral QD, concomitant period Days 2 to 6): 1.5 h | changes in eliglustat exposure ([2]; in the presence of a single IV infusion of rifampin, called negligible): < 19% | effect of a single intravenous dose of rifampin on eliglustat ([2]; single IV rifampin dose, overall statement): no effect | increase in eliglustat AUC0-τ compared to eliglustat alone [4, 15]: 8.4 fold | increase in eliglustat Cmax compared to eliglustat alone [4, 15]: 7.0 fold | increase in eliglustat AUC0-τ (exposure) compared to eliglustat alone [4, 16]: 8.9 fold | increase in eliglustat Cmax compared to eliglustat alone [4, 16]: 7.3 fold | Ratio (%) of geometric least squares mean, AUC0-t ([4]; all subjects, multiple dose, test 30 mg paroxetine oral QD + 84 mg eliglustat oral BID (N = 33) vs reference 84 mg eliglustat oral BID alone (N = 34), 0 to 12 h): 8.93% | Ratio (%) of geometric least squares mean, Cmax ([4]; all subjects, multiple dose, test 30 mg paroxetine oral QD + 84 mg eliglustat oral BID (N = 33) vs reference 84 mg eliglustat oral BID alone (N = 36)): 7.31% | Tmax ([4]; eliglustat 84 mg BID, Days 2 to 8, all (N = 36), median (minimum, maximum)): 2.0 (0.5–3.0) h | Tmax ([4]; human, plasma, oral, 84 mg): 2 h | half-life ([4]; human, plasma, oral, 84 mg): 4.2 h | AUC ([4]; human, plasma, oral, 84 mg, eliglustat 84 mg BID, Days 2 to 8, CYP2D6 EMs only (N = 33), 0 to 12 h): 120 ng·h/mL | AUC ([4]; human, plasma, oral, 84 mg, eliglustat 84 mg BID, Days 2 to 8, all (N = 34), 0 to 12 h): 120 ng·h/mL | AUC(0-inf) ([4]; human, plasma, oral, 84 mg, eliglustat 84 mg single dose, Day 1, CYP2D6 EMs only (N = 28)): 77.4 ng·h/mL | AUC(0-inf) ([4]; human, plasma, oral, 84 mg, eliglustat 84 mg single dose, Day 1, all (N = 30)): 78.1 ng·h/mL | Cmax ([4]; human, plasma, oral, 84 mg, eliglustat 84 mg BID, Days 2 to 8, CYP2D6 EMs only (N = 33)): 19.4 ng/mL | Cmax ([4]; human, plasma, oral, 84 mg, eliglustat 84 mg BID, Days 2 to 8, all (N = 36)): 19.3 ng/mL | Cmax ([4]; human, plasma, oral, 84 mg, eliglustat 84 mg single dose, Day 1, CYP2D6 EMs only (N = 33)): 10.9 ng/mL | Cmax ([4]; human, plasma, oral, 84 mg, eliglustat 84 mg single dose, Day 1, all (N = 36)): 10.7 ng/mL | AUC ([4]; human, plasma, oral, eliglustat 84 mg BID + paroxetine 30 mg QD, Days 9 to 18, CYP2D6 EMs only (N = 30), 0 to 12 h): 847 ng·h/mL | Cmax ([4]; human, plasma, oral, eliglustat 84 mg BID + paroxetine 30 mg QD, Days 9 to 18, CYP2D6 EMs only (N = 30)): 110 ng/mL | Cmax ([4]; human, plasma, oral, eliglustat 84 mg BID + paroxetine 30 mg QD, Days 9 to 18, all (N = 33)): 110 ng/mL
SMILES: CCCCCCCC(=O)N[C@H](CN1CCCC1)[C@H](O)c1ccc2c(c1)OCCO2 [eliglustat]
IC50 [3]: 24 nM
